19 molecules from ChEMBL document CHEMBL2029291, “Synthesis and structure-activity relationships of new quinolone-type molecules against Trypanosoma brucei” (J Med Chem, 2012) can be followed below.

Data set [1] can be described thus: Cytotoxicity against mouse J774.1 cells after 48 hrs by alamar blue assay. To be noted: J774.1, 48 h. Type of data set: cell-based. A digest of the protocol: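 J774.1 macrophages kept in complete Click RPMI, detached by scraping, PBS-washed, suspended at 2 × 10⁶ cells/mL and plated in phenol-red-free RPMI with or without compound. AlamarBlue added and absorbance read 24 and 48 h later. Compound-free wells taken as 100% growth. Effects of cell density, incubation time and DMSO level were controlled. Tested in duplicate.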
In general terms: The colour change of resazurin is a common sign of viable cells or microbes.

Data set [2] in a line: Selectivity index, ratio of IC50 for mouse J774.1 cells to IC50 for Trypanosoma brucei brucei TC221. To be noted: read-out: Ratio IC50. Type of data set: toxicity.
The subject of data set [3] is Trypanosoma brucei brucei. Briefly: Antitrypanosomal activity against Trypanosoma brucei brucei TC221 […] after 72 hrs by alamar blue assay. The data set is classed as functional, organism-based. Particulars: for pIC50: TC221, 72 h. A digest of the protocol: (§1)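 Trypomastigote T. b. brucei TC 221 grown in Baltz medium, seeded at 10⁴ per mL and exposed to graded compound concentrations (dissolved in DMSO or 0.1 M NaOH). Incubated at 37 °C, 5% CO₂ for 72 h, with a reading also taken at 48 h. AlamarBlue absorbance read at 550/630 nm. IC50 by linear interpolation; duplicate tests, mean and SD.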

Data set [4] relates to Trypanosoma brucei brucei. Briefly: Antitrypanosomal activity against Trypanosoma brucei brucei TC221 […] after 48 hrs by alamar blue assay. The data set is classed as functional, organism-based. To be noted: for pIC50: TC221, 48 h. The method, boiled down: as §1

pIC50: −log10 of the molar value. Where a name gives a salt, the structure may show the parent alone. Activity calls are given as the source filed them. No cut-off for these calls is given here.

For orientation: pIC50 means the negative decadic logarithm of the IC50, by convention in mol/L.

As to `CCCCn1cc(C(=O)NCc2ccccc2)c(=O)c2cc(F)c(-c3ccccc3)cc21`, the pIC50 in data set [1] was less than 4.00; in data set [3], less than 4.40; in data set [4] it was less than 4.40. For the same molecule, the selectivity ratio in data set [2] is more than 2.5.
For the molecule `CCCn1cc(C(=O)O)c(=O)c2cc(F)c(Cl)cc21`, the results for the negative-log IC50 (pIC50) in data set [1], in data set [3] and in data set [4] were less than 4.00, less than 4.40 and less than 4.40, respectively. Also, in data set [2], the selectivity ratio is more than 2.5.
Regarding `Cc1ccc(C(=O)Nc2ccc(S(=O)(=O)O)c3cc(S(=O)(=O)O)cc(S(=O)(=O)O)c23)cc1NC(=O)c1cccc(NC(=O)Nc2cccc(C(=O)Nc3cc(C(=O)Nc4ccc(S(=O)(=O)O)c5cc(S(=O)(=O)O)cc(S(=O)(=O)O)c45)ccc3C)c2)c1` [SURAMIN HEXASODIUM], the negative logarithm of the IC50 (pIC50) in data set [4] was 6.51.
In the case of `COc1ccc(CNC(=O)c2cn(C3CC3)c3cc(N4CCC(C(N)=O)CC4)c(F)cc3c2=O)cc1`, the pIC50 in data set [1] was less than 4.00; in data set [3] it was 5.59; in data set [4] it was 5.56. Also, in data set [2], the selectivity ratio is more than 36.4.
As to `CCCCn1cc(C(=O)NCc2ccc(OC)c([N+](=O)[O-])c2)c(=O)c2cc(F)c(N3CCC(C(N)=O)CC3)cc21`, the values for the negative-log IC50 (pIC50) in data set [1], in data set [3] and in data set [4] were less than 4.00, 5.38 and 5.51, respectively. Moreover, the selectivity ratio in data set [2] was more than 32.6.
As to `CCCCn1cc(C(=O)NCc2ccc(O)cc2)c(=O)c2cc(F)c(N3CCC(C(N)=O)CC3)cc21`, the pIC50 is 4.38 in data set [1], 5.29 in data set [3] and 5.51 in data set [4]. Further, the selectivity ratio in data set [2] turned out to be 13.5.
Take `CCCn1cc(C(=O)O)c(=O)c2cc(F)c(N3CCC(C(N)=O)CC3)cc21`: the figures for the pIC50 in data set [1], in data set [3] and in data set [4] were less than 4.00, less than 4.40 and less than 4.40, respectively. Besides, in data set [2], the selectivity ratio was more than 2.5.
In the case of `Nc1nc(N)nc(Nc2ccc([As]3SCC(CO)S3)cc2)n1` (stereo not given) [MELARSOPROL], in data set [4], the negative logarithm of the IC50 (pIC50) was 8.59.
In the case of `CCCCn1cc(C(=O)O)c(=O)c2cc(F)c(N3CCC(C(N)=O)CC3)cc21`, the pIC50 is less than 4.00 in data set [1], less than 4.40 in data set [3] and less than 4.40 in data set [4]. Moreover, the selectivity ratio in data set [2] was more than 2.5.
For `CCOC(=O)c1cnc2cc(C(F)(F)F)ccc2c1O`, the result in data set [3] and in data set [4] was inactive.
For the molecule `NC(=O)C1CCN(c2cc3c(cc2F)c(=O)c(C(=O)O)cn3C2CC2)CC1`, the negative logarithm of the IC50 (pIC50) was less than 4.00 in data set [1], less than 4.40 in data set [3] and less than 4.40 in data set [4]. Further, in data set [2], the selectivity ratio was more than 2.5.
With `CCn1cc(C(=O)Nc2ccc(Cl)c(F)c2)c(=O)c2ccc(C(F)(F)F)cc21`, the pIC50 in data set [1] was less than 4.00; in data set [3], less than 4.40; in data set [4], less than 4.40. Besides, the selectivity ratio in data set [2] is more than 2.5.
Turning to `CCn1cc(C(=O)O)c(=O)c2ccc(C(F)(F)F)cc21`, the pIC50 is less than 4.00 in data set [1], less than 4.40 in data set [3] and less than 4.40 in data set [4]. In addition, the selectivity ratio in data set [2] was more than 2.5.
For the molecule `CCOC(=O)c1c[nH]c2cc(Cl)c(F)cc2c1=O`, the outcome in data set [3] and in data set [4] was inactive.
Consider `CCCCn1cc(C(=O)O)c(=O)c2cc(F)c(N3CCOCC3)cc21`, for which the pIC50 in data set [1] was less than 4.00; in data set [3], 4.65; in data set [4], 4.72. Moreover, the selectivity ratio in data set [2] was more than 5.21.
Take `CCCCn1cc(C(=O)O)c(=O)c2cc(F)c(N(C)Cc3ccccc3)cc21`: the values for the pIC50 in data set [1], in data set [3] and in data set [4] were 4.36, 4.64 and 4.76, respectively. Besides, the selectivity ratio in data set [2] was 2.51.
The corresponding values for `CCCCn1cc(C(=O)O)c(=O)c2cc(F)c(N(C)C)cc21` are less than 4.00, less than 4.40, less than 4.40 and more than 2.5.
In turn, `NCCCC(N)(C(=O)O)C(F)F` (stereo not given) [EFLORNITHINE HYDROCHLORIDE] had a pIC50 in data set [4] of 4.64.
Still for that read-out and setting: to `N=C(N)c1ccc(OCCCCCOc2ccc(C(=N)N)cc2)cc1` [PENTAMIDINE ISETHIONATE] belongs 8.54.
